Laboratory results reported in ChEMBL document CHEMBL1147862, “Studies on synthesis and pharmacological activities of 3,6-disubstituted-1,2,4-triazolo[3,4-b]-1,3,4-thiadiazoles and their dihydro analogues” (2007).

Assays:
Type in all cases: functional
[1] = test system: Aspergillus niger; assay: Antifungal activity against Aspergillus niger at 30 ug/ml by paper disc method; details: read-out: IZ
[2] = test system: Candida albicans; assay: Antifungal activity against Candida albicans at 30 ug/ml by paper disc method; details: read-out: IZ
[3] = test system: Mus musculus; assay: Analgesic activity in Swiss mouse assessed as increase in reaction time at 20 mg/kg, po after 60 mins by Eddy's hot plate technique
Summary of the method: (§1)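 Swiss mice of either sex, 25–35 g, placed one at a time on a hot plate held at 55 °C. End point is paw licking or jumping, whichever comes first, with a 15 s cut-off to avoid paw injury. Reaction time is recorded and reported as percent increase in reaction time.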

[4] = test system: Aspergillus niger; assay: Antifungal activity against Aspergillus niger at 20 ug/ml by paper disc method; details: read-out: IZ
[5] = test system: Escherichia coli; assay: Antibacterial activity against Escherichia coli at 20 ug/ml by agar plate diffusion technique; details: read-out: IZ
[6] = test system: Staphylococcus aureus; assay: Antibacterial activity against Staphylococcus aureus at 30 ug/ml by agar plate diffusion technique; details: read-out: IZ
[7] = test system: Staphylococcus aureus; assay: Antibacterial activity against Staphylococcus aureus at 10 ug/ml by agar plate diffusion technique; details: read-out: IZ
[8] = test system: Rattus norvegicus; assay: Antiinflammatory activity in Wistar Albino rat assessed as inhibition of carrageenan-induced paw oedema at 20 mg/kg after 3 hrs relative to control
Summary of the method: (§2)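 Wistar albino rats, 150–200 g, six per group, dosed orally with a 20 mg/kg suspension; control gets 0.1 ml 1% gum acacia. After 30 min, 0.1 ml 1% carrageenan in saline is injected subplantar into the right hind paw. Paw volume is read by plethysmograph at 0–4 h. Inhibition = 100(1 − Vtest/Vcontrol) on mean volume increase.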

[9] = test system: Pseudomonas aeruginosa; assay: Antibacterial activity against Pseudomonas aeruginosa at 20 ug/ml by agar plate diffusion technique; details: read-out: IZ
[10] = test system: Escherichia coli; assay: Antibacterial activity against Escherichia coli at 30 ug/ml by agar plate diffusion technique; details: read-out: IZ
[11] = test system: Mus musculus; assay: Analgesic activity in Swiss mouse assessed as increase in reaction time at 20 mg/kg, po after 90 mins by Eddy's hot plate technique; summary of the method: as §1
[12] = test system: Candida albicans; assay: Antifungal activity against Candida albicans at 20 ug/ml by paper disc method; details: read-out: IZ
[13] = test system: Pseudomonas aeruginosa; assay: Antibacterial activity against Pseudomonas aeruginosa at 10 ug/ml by agar plate diffusion technique; details: read-out: IZ
[14] = test system: Rattus norvegicus; assay: Antiinflammatory activity in Wistar Albino rat assessed as inhibition of carrageenan-induced paw oedema at 20 mg/kg after 1 hr relative to control; summary of the method: as §2
[15] = test system: Escherichia coli; assay: Antibacterial activity against Escherichia coli at 10 ug/ml by agar plate diffusion technique; details: read-out: IZ
[16] = test system: Staphylococcus aureus; assay: Antibacterial activity against Staphylococcus aureus at 20 ug/ml by agar plate diffusion technique; details: read-out: IZ
[17] = test system: Mus musculus; assay: Analgesic activity in Swiss mouse assessed as increase in reaction time at 20 mg/kg, po after 30 mins by Eddy's hot plate technique; summary of the method: as §1
[18] = test system: Bacillus subtilis; assay: Antibacterial activity against Bacillus subtilis at 20 ug/ml by agar plate diffusion technique; details: read-out: IZ
[19] = test system: Bacillus subtilis; assay: Antibacterial activity against Bacillus subtilis at 10 ug/ml by agar plate diffusion technique; details: read-out: IZ
[20] = test system: Bacillus subtilis; assay: Antibacterial activity against Bacillus subtilis at 30 ug/ml by agar plate diffusion technique; details: read-out: IZ
[21] = test system: Candida albicans; assay: Antifungal activity against Candida albicans at 10 ug/ml by paper disc method; details: read-out: IZ
[22] = test system: Rattus norvegicus; assay: Antiinflammatory activity in Wistar Albino rat assessed as inhibition of carrageenan-induced paw oedema at 20 mg/kg after 4 hrs relative to control; summary of the method: as §2
[23] = test system: Aspergillus niger; assay: Antifungal activity against Aspergillus niger at 10 ug/ml by paper disc method; details: read-out: IZ
[24] = test system: Rattus norvegicus; assay: Antiinflammatory activity in Wistar Albino rat assessed as inhibition of carrageenan-induced paw oedema at 20 mg/kg after 2 hrs relative to control; summary of the method: as §2
[25] = test system: Pseudomonas aeruginosa; assay: Antibacterial activity against Pseudomonas aeruginosa at 30 ug/ml by agar plate diffusion technique; details: read-out: IZ

Row | Structure (SMILES) | zone of inhibition at 30 µg/mL [1] [mm] | zone of inhibition at 30 µg/mL [2] [mm] | Activity [3] [%] | zone of inhibition at 20 µg/mL [4] [mm] | zone of inhibition at 20 µg/mL [5] [mm] | zone of inhibition at 30 µg/mL [6] [mm] | zone of inhibition at 10 µg/mL [7] [mm] | inhibition in vivo at 20 mg/kg [8] [%] | zone of inhibition at 20 µg/mL [9] [mm] | zone of inhibition at 30 µg/mL [10] [mm] | Activity [11] [%] | zone of inhibition at 20 µg/mL [12] [mm] | zone of inhibition at 10 µg/mL [13] [mm] | inhibition in vivo at 20 mg/kg [14] [%] | zone of inhibition at 10 µg/mL [15] [mm] | zone of inhibition at 20 µg/mL [16] [mm] | Activity [17] [%] | zone of inhibition at 20 µg/mL [18] [mm] | zone of inhibition at 10 µg/mL [19] [mm] | zone of inhibition at 30 µg/mL [20] [mm] | also measured
1 | COc1ccc(Cl)c(-c2nnc3sc(-c4ccnc(Cl)c4)nn23)c1 | 18.4 | 19.3 | 17.45 | 11.8 | 12.2 | 18.6 | 6.98 | 23.5 | 12.5 | 19.2 | 23 | 13.7 | 7.02 | 14.4 | 6.39 | 13.7 | 7.14 | 13.8 | 7.12 | 18.6 | zone of inhibition at 10 µg/mL [21]: 7.14 mm; inhibition in vivo at 20 mg/kg [22]: 27.2%; zone of inhibition at 10 µg/mL [23]: 6.64 mm; inhibition in vivo at 20 mg/kg [24]: 20.1%; zone of inhibition at 30 µg/mL [25]: 19.1 mm
2 | COc1ccc(Cc2nnc3sc(-c4ccnc(F)c4)nn23)cc1OC | 21 | 21.7 | 10.3 | 12.4 | 14.4 | 19.2 | 7.1 | 16.7 | 14.9 | 19.3 | 22.66 | 14.8 | 8.21 | 11.1 | 7.96 | 13.8 | 2.83 | 14.4 | 7.64 | 19.3 | zone of inhibition at 10 µg/mL [21]: 8.14 mm; inhibition in vivo at 20 mg/kg [22]: 21.5%; zone of inhibition at 10 µg/mL [23]: 7.14 mm; inhibition in vivo at 20 mg/kg [24]: 14.3%; zone of inhibition at 30 µg/mL [25]: 19.3 mm
3 | Cc1occc1-c1nnc2n1NC(c1cccn1C)S2 (stereo not given) | 13.7 | 13.2 | 16.8 | 8.08 | 7.19 | 11.2 | 4.42 | 21.5 | 7.9 | 12.1 | 21.96 | 8.06 | 4.36 | 14.6 | 4.11 | 6.23 | 7.55 | 7.48 | 4.52 | 11.4 | zone of inhibition at 10 µg/mL [21]: 4.5 mm; inhibition in vivo at 20 mg/kg [22]: 22.4%; zone of inhibition at 10 µg/mL [23]: 4.93 mm; inhibition in vivo at 20 mg/kg [24]: 18.9%; zone of inhibition at 30 µg/mL [25]: 13.2 mm
4 | COc1ccc(Cc2nnc3sc(-c4cc(C)nc5ccccc45)nn23)cc1OC | 16.7 | 17.5 | 11.05 | 13 | 8.8 | 16.6 | 6.72 | 21.2 | 10.1 | 16 | 20.14 | 12 | 5.26 | 10.2 | 5.25 | 11.7 | 5.96 | 10.2 | 6.29 | 16.1 | zone of inhibition at 10 µg/mL [21]: 5.48 mm; inhibition in vivo at 20 mg/kg [22]: 24.9%; zone of inhibition at 10 µg/mL [23]: 6.25 mm; inhibition in vivo at 20 mg/kg [24]: 13.2%; zone of inhibition at 30 µg/mL [25]: 16.1 mm
